The results in this text go back to ChEMBL document CHEMBL3817731, “Synthesis and investigation of novel benzimidazole derivatives as antifungal agents” (Bioorg Med Chem, 2016).

Molecules are shown by their SMILES. Converted amounts (≈) assume the structure as drawn. The source made the active and inactive calls. The calls are words filed in the database; no cut-off is given here.

In data set [1] the test system is Candida albicans. Briefly: Antifungal activity against Candida albicans ATCC 64124 after 48 hrs by CLSI M27-A3 method. It is filed as functional. The conditions noted are these: ATCC 64124, 48 h.
Data set [2] relates to Candida albicans. As to the kind of experiment: Antifungal activity against Candida albicans ATCC MYA-2876 after 48 hrs by CLSI M27-A3 method. It counts as functional. The note with it: ATCC MYA-2876, 48 h.
Data set [3] has as its system Candida albicans. As to the kind of experiment: Antifungal activity against Candida albicans ATCC MYA-90819 after 48 hrs by CLSI M27-A3 method. It counts as functional. The note with it: ATCC MYA-90819, 48 h.
The subject of data set [4] is Candida albicans. As to the kind of experiment: Antifungal activity against Candida albicans ATCC MYA-2310 after 48 hrs by CLSI M27-A3 method. The conditions noted are these: ATCC MYA-2310, 48 h. It is filed as functional.
The test system of data set [5] is Candida albicans. As to the kind of experiment: Antifungal activity against Candida albicans ATCC MYA-1237 after 48 hrs by CLSI M27-A3 method. It is filed as functional. The conditions noted are these: ATCC MYA-1237, 48 h.
The subject of data set [6] is Candida albicans. Briefly: Antifungal activity against Candida albicans ATCC 10231 after 48 hrs by CLSI M27-A3 method. It is filed as functional. The conditions noted are these: ATCC 10231, 48 h.
Data set [7] relates to Candida albicans. As to the kind of experiment: Antifungal activity against Candida albicans ATCC MYA-1003 after 48 hrs by CLSI M27-A3 method. It counts as functional. The conditions noted are these: ATCC MYA-1003, 48 h.
For another data set, the system named is Nakaseomyces glabratus. As to the kind of experiment: Antifungal activity against Candida glabrata ATCC 2001 after 48 hrs by CLSI M27-A3 method. It counts as functional. The note with it: CBS 138, 48 h.
In another data set the test system is Pichia kudriavzevii. Briefly: Antifungal activity against Candida krusei ATCC 6258 after 48 hrs by CLSI M27-A3 method. It is filed as functional. The note with it: ATCC 6258, 48 h.
For a further data set, the system named is Candida parapsilosis. Briefly: Antifungal activity against Candida parapsilosis ATCC 22019 after 48 hrs by CLSI M27-A3 method. It is filed as functional. The note with it: Lodderomyces parapsilosis, ATCC 22019, 48 h.
Another data set concerns Aspergillus flavus. As to the kind of experiment: Antifungal activity against Aspergillus flavus ATCC MYA-3631 after 48 hrs by CLSI M38-A2 method. It counts as functional. The note with it: ATCC MYA-3631, 48 h.
The next data set relates to Aspergillus nidulans. Briefly: Antifungal activity against Aspergillus nidulans ATCC 38163 after 48 hrs by CLSI M38-A2 method. It counts as functional. The note with it: ATCC 38163, 48 h.
Another data set has as its system Aspergillus terreus. Briefly: Antifungal activity against Aspergillus terreus ATCC MYA3633 after 48 hrs by CLSI M38-A2 method. The conditions noted are these: ATCC MYA3633, 48 h. It counts as functional.
Data set [8] concerns Candida albicans. As to the kind of experiment: Induction of ROS production in Candida albicans ATCC 10231 at 8 to 16 ug/ml after 1 hr by DCFH-DA probe based fluorescence microscopy. It counts as functional, organism-based. The essentials:
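C. albicans ATCC 10231 yeast cells exposed to drug at 8 and 16 µg/mL for 1 h at 35 °C, alongside untreated and AmB controls. Cells were then stained with DCFH-DA (20 µg/mL) for 30 min in the dark. Intracellular ROS was visualised by fluorescence microscopy.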

Data set [9] has as its system Candida albicans. As to the kind of experiment: Fungistatic activity against Candida albicans ATCC 64124 assessed as reduction in fungal population at MIC upto 24 hrs by time kill assay. It is filed as functional, organism-based.
Data set [10] concerns Candida albicans. As to the kind of experiment: Fungicidal activity against Candida albicans ATCC 64124 assessed as reduction in fungal population at 2 times MIC after 24 to 48 hrs by time kill assay. It counts as functional.
The test system of another data set is A549. As to the kind of experiment: Cytotoxicity against human A549 cells assessed as reduction in cell survival after 24 hrs by resazurin assay. It is filed as cell-based. The note with it: A549, 24 h. The essentials:
(§1)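 Human A549 cells treated 24 h; BEAS 2B cells treated 6 h or 24 h. DMSO-treated cells served as negative control and Triton X-treated cells as positive control. Read-out was cell survival.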
(The colour change of resazurin is a common sign of viable cells or microbes.)

Data set [11] in a line: Cytotoxicity against human BEAS2B cells assessed as reduction in cell survival after 6 hrs by resazurin assay. It is filed as cell-based. The conditions noted are these: beas-2b. The essentials: as §1
A short description of data set [12]: Cytotoxicity against human BEAS2B cells assessed as reduction in cell survival after 24 hrs by resazurin assay. The note with it: BEAS-2B. It counts as cell-based. Put shortly: as §1
In data set [13] the test system is Candida albicans. Briefly: Induction of ROS production in Candida albicans ATCC 10231 at 1 to 2 times MIC after 1 hr by DCFH-DA probe based fluorescence microscopy. It counts as functional, organism-based.
Data set [14] concerns Candida albicans. As to the kind of experiment: Fungistatic activity against Candida albicans ATCC 64124 assessed as reduction in fungal population at MIC after 24 hrs by time kill assay.
The subject of data set [15] is Candida albicans. As to the kind of experiment: Fungicidal activity against Candida albicans ATCC 64124 assessed as reduction in fungal population at MIC after 9 hrs by time kill assay. It is filed as functional.

In the case of `CCCCCCCCCCCCN1CCN(c2ccc3nc(-c4ccc5nc(-c6ccc(O)cc6)[nH]c5c4)[nH]c3c2)CC1`, the MIC in the data set with Candida albicans [1], against Candida albicans [2], in the data set on Candida albicans [3], with Candida albicans [4], with Candida albicans [5] and in the data set on Candida albicans [6] was more than 31.2 µg/mL each time. Further, the MIC in the data set with Candida albicans [7], in the data set on Nakaseomyces glabratus, against Pichia kudriavzevii, in the data set on Candida parapsilosis, with Aspergillus flavus and in the data set on Aspergillus nidulans was more than 31.2 µg/mL throughout. Besides, the MIC (in general, the least concentration at which growth counts as inhibited) with Aspergillus terreus is more than 31.2 µg/mL. Further, in the data set with Candida albicans [8], the result was inactive.

In the case of `CN1CCN(c2ccc3[nH]c(-c4ccc5[nH]c(-c6ccc(O)cc6)nc5c4)nc3c2)CC1` [HOECHST 33258], the MIC was 7.8 µg/mL (≈ 18.4 µM) in the data set with Candida albicans [2]; 7.8 µg/mL (≈ 18.4 µM) against Candida albicans [3]; 3.9 µg/mL (≈ 9.19 µM) in the data set on Candida albicans [4]; 3.9 µg/mL (≈ 9.19 µM) with Candida albicans [5]; 7.8 µg/mL (≈ 18.4 µM) in the data set with Candida albicans [7]; 0.975 µg/mL (≈ 2.3 µM) against Nakaseomyces glabratus. Besides, the MIC against Candida parapsilosis amounted to 0.975 µg/mL (≈ 2.3 µM); against Aspergillus flavus, 31.2 µg/mL (≈ 73.5 µM); against Aspergillus nidulans, 1.95 µg/mL (≈ 4.59 µM). In addition, the outcome in the data set on Candida albicans [9] and with Candida albicans [13] was Active. Moreover, the values for the Activity (with Candida albicans [10]; in [11]; in the data set on Candida albicans [14]) were 5 log10CFU, “Non-toxic” and 1 log10CFU, respectively. In addition, the IC50 (in the data set on A549; in data set [12]) was not below 31.2 µg/mL each time.

Consider `C#CCOc1ccc(-c2nc3ccc(-c4nc5ccc(N6CCN(C)CC6)cc5[nH]4)cc3[nH]2)cc1`, for which the MIC was 31.2 µg/mL (≈ 67.5 µM) against Candida albicans [1]; 7.8 µg/mL (≈ 16.9 µM) with Candida albicans [2]; 7.8 µg/mL (≈ 16.9 µM) against Candida albicans [4]; more than 31.2 µg/mL against Candida albicans [5]; 7.8 µg/mL (≈ 16.9 µM) against Candida albicans [6]; 7.8 µg/mL (≈ 16.9 µM) in the data set with Nakaseomyces glabratus. Further, the MIC was 7.8 µg/mL (≈ 16.9 µM) in the data set on Pichia kudriavzevii, 1.95 µg/mL (≈ 4.22 µM) in the data set with Candida parapsilosis and more than 31.2 µg/mL against Aspergillus flavus. Besides, the IC50 – broadly, the concentration needed to halve the response being measured – amounted to 15.6 µg/mL (≈ 33.7 µM) in the data set on A549 and 0.98 µg/mL (≈ 2.12 µM) in data set [12]. Further, the Activity result in [11] is reported as “Non-toxic”.

Regarding `C[C@@H]1[C@H](O)[C@@H](C)/C=C/C=C/C=C/C=C/C=C/C=C/C=C/[C@H](O[C@@H]2O[C@H](C)[C@@H](O)[C@H](N)[C@@H]2O)C[C@@H]2O[C@](O)(C[C@@H](O)C[C@@H](O)[C@H](O)CC[C@@H](O)C[C@@H](O)CC(=O)O[C@H]1C)C[C@H](O)[C@H]2C(=O)O` [AMPHOTERICIN B], the MIC against Candida albicans [1] came to 3.9 µg/mL (≈ 4.22 µM); with Candida albicans [2], 1.95 µg/mL (≈ 2.11 µM); with Candida albicans [3] it was 0.975 µg/mL (≈ 1.06 µM); with Candida albicans [4], 1.95 µg/mL (≈ 2.11 µM); in the data set on Candida albicans [5], 3.9 µg/mL (≈ 4.22 µM); in the data set with Candida albicans [6], 3.9 µg/mL (≈ 4.22 µM). The MIC in the data set with Candida albicans [7] turned out to be 3.9 µg/mL (≈ 4.22 µM); with Nakaseomyces glabratus, 1.95 µg/mL (≈ 2.11 µM); in the data set on Pichia kudriavzevii it was 3.9 µg/mL (≈ 4.22 µM); with Candida parapsilosis it was 1.95 µg/mL (≈ 2.11 µM); against Aspergillus terreus, 3.9 µg/mL (≈ 4.22 µM). In addition, the result with Candida albicans [15], in the data set with Candida albicans [10] and in the data set with Candida albicans [13] was Active.

As for `CCOc1ccc(-c2nc3cc(-c4nc5cc(N6CCN(C)CC6)ccc5[nH]4)ccc3[nH]2)cc1`, the MIC with Candida albicans [1], against Candida albicans [2], in the data set with Candida albicans [3], against Candida albicans [4], against Candida albicans [5] and with Candida albicans [6] was 7.8 µg/mL (≈ 17.2 µM) in each case. For the same compound, the MIC in the data set with Candida albicans [7] was 15.6 µg/mL (≈ 34.5 µM); against Nakaseomyces glabratus it was 7.8 µg/mL (≈ 17.2 µM); against Pichia kudriavzevii, 7.8 µg/mL (≈ 17.2 µM); with Candida parapsilosis it was 3.9 µg/mL (≈ 8.62 µM); with Aspergillus flavus, 31.2 µg/mL (≈ 68.9 µM); with Aspergillus nidulans it was 3.9 µg/mL (≈ 8.62 µM). In the data set on Aspergillus terreus, this compound gave an MIC of 7.8 µg/mL (≈ 17.2 µM). Moreover, the result in the data set with Candida albicans [9] and in the data set with Candida albicans [13] was Active. In addition, the Activity was 5 log10CFU in the data set with Candida albicans [10], “Non-toxic” in [11] and 1 log10CFU in the data set on Candida albicans [14]. Also, the IC50 is 0.98 µg/mL (≈ 2.17 µM) with A549 and 1.95 µg/mL (≈ 4.31 µM) in [12].

Consider `COc1ccc(-c2nc3cc(-c4nc5cc(N6CCN(C)CC6)ccc5[nH]4)ccc3[nH]2)cc1`, for which the MIC against Candida albicans [1] was 31.2 µg/mL (≈ 71.1 µM); in the data set with Candida albicans [2], 15.6 µg/mL (≈ 35.6 µM); with Candida albicans [3] it was 15.6 µg/mL (≈ 35.6 µM); against Candida albicans [4] it was 7.8 µg/mL (≈ 17.8 µM); against Candida albicans [5], 15.6 µg/mL (≈ 35.6 µM); in the data set with Candida albicans [6], 15.6 µg/mL (≈ 35.6 µM). Also, the MIC is more than 31.2 µg/mL in the data set on Candida albicans [7]; 3.9 µg/mL (≈ 8.89 µM) in the data set with Nakaseomyces glabratus; 31.2 µg/mL (≈ 71.1 µM) with Pichia kudriavzevii; 3.9 µg/mL (≈ 8.89 µM) against Candida parapsilosis; 31.2 µg/mL (≈ 71.1 µM) with Aspergillus flavus; 15.6 µg/mL (≈ 35.6 µM) against Aspergillus nidulans. The compound further displayed an MIC against Aspergillus terreus of 15.6 µg/mL (≈ 35.6 µM). The IC50 was 0.98 µg/mL (≈ 2.23 µM) with A549 and 1.95 µg/mL (≈ 4.45 µM) in data set [12]. Also, in data set [11], the Activity entry was “Non-toxic”.

In the case of `C#CCOc1ccc(-c2nc3ccc(-c4nc5ccc(N6CCN(CCC)CC6)cc5[nH]4)cc3[nH]2)cc1`, the MIC against Candida albicans [1], against Candida albicans [2], in the data set with Candida albicans [3], with Candida albicans [4], with Candida albicans [5] and in the data set with Candida albicans [6] was more than 31.2 µg/mL throughout. The MIC in the data set with Candida albicans [7] was more than 31.2 µg/mL; with Nakaseomyces glabratus, more than 31.2 µg/mL; in the data set on Pichia kudriavzevii, 15.6 µg/mL (≈ 31.8 µM); against Candida parapsilosis it was more than 31.2 µg/mL; in the data set on Aspergillus flavus, more than 31.2 µg/mL; in the data set with Aspergillus nidulans, more than 31.2 µg/mL. The same compound displayed an MIC in the data set on Aspergillus terreus of more than 31.2 µg/mL.
